TAAR1 ag: human TAAR1 agonism | Q96RJ0 | CHO RD-HGA16 TAAR1, Fluo-8 calcium fluorescence; vehicle wells 0%, saturating PEA agonist 100% | activation, % at 3 µM | hit rate 0.99% among 360,000;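 active means activation above the mean activation of all test compounds in the run plus 3 SD, cut at about 38% in these data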
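Assay system: CHO-derived RD-HGA16 cells with stable Gα16 and human TAAR1; timing: 17-24 h seeding, 75 min 37 °C dye, 30 min RT; read-out: % activation from peak over basal fluorescence ratio, DMSO-to-PEA scaled; measured by: kinetic Fluo-8 calcium fluorescence; benchmarks: low control DMSO, high control PEA (EC100); doses: 3 µM single concentration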
MC4R antagonist: antagonists of human melanocortin 4 receptor (MC4R); hit rate 0.48% among 360,000; MC4R-expressing cells, MTII-stimulated cAMP, LANCE TR-FRET; P32245; inhibition, % at 6.5 µM;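 active means inhibition above its plate's cutoff, the mean of tested wells on that plate plus 3 SD, cut at about 29% in these data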
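System: U2OS-MC4R stable cell line; Technique: Eu-cAMP/anti-cAMP TR-FRET, emission 671 nm; Repeats: single well per compound; Also added: Melanotan II; Dosing: one concentration, 6.5 µM nominal; Schedule: 30-min compound, 1-h challenge, 1-h detection, room temperature.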
HTR2A ag: agonists of mouse serotonin 5-HT2A receptor (HTR2A); P35363; CHO-K1 mHTR2A beta-arrestin complementation, luminescence; percent of 30 µM serotonin response; activation, % at 7.6 µM; hit rate 0.66% among 360,000;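 active means activation above a run cutoff, the mean activation of all tested compounds plus 3 SD, cut at about 14% in these data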
Target sequence (P35363 whole entry, looked up): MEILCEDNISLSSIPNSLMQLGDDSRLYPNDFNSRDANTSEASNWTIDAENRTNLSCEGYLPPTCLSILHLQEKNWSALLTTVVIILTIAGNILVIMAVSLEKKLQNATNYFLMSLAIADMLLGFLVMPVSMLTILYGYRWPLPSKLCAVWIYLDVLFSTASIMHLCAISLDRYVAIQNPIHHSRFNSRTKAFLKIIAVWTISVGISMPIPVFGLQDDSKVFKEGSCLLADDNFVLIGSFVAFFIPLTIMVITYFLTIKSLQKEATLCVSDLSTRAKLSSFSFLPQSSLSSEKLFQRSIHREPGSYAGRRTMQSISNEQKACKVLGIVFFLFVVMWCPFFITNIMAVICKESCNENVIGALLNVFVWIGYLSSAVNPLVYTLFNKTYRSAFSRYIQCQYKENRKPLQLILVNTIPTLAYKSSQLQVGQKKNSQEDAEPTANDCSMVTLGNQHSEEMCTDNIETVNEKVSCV
B2AR ag: human beta-2 adrenergic receptor agonism by FAP; P07550; Am2.2-beta2AR cells, FAP receptor internalization, flow cytometry; response, % (test concentration not listed); hit rate 0.43% among 340,000; AID 504454;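 active means response above a set limit, near 3 SD of response in nonfluorescent compounds, cut at about 42% in these data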
TAAR1 antag: human TAAR1 antagonism; Q96RJ0; CHO RD-HGA16 TAAR1, Fluo-8 calcium fluorescence, antagonist; inhibition, % at 3 µM; hit rate 1.5% among 360,000;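 active means inhibition above a per-plate cutoff, the mean inhibition of test compounds on that plate plus 3 SD, cut at about 49% in these data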
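Material: CHO RD-HGA16 cells bearing hTAAR1; compound dosing: one-point dosing, 3 µM nominal final; schedule: dye loading 75 min at 37 °C, then 30 min room temperature; measured by: calcium fluorescence with Fluo-8; control set: vehicle and agonist controls; replication: n of 1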
MC4R barr agon: human MC4R agonism via beta-arrestin | activation, % at 8.9 µM | hit rate 0.98% among 360,000 | U2OS MC4R beta-arrestin complementation, luminescence; percent of melanotan II response, DMSO zero | P32245 | AID 540308;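 active means activation above a per-plate cutoff, the mean activation of sample wells on that plate plus 3 SD, cut at about 8% in these data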
Numbers stand for hits; ! = not confirmed by another sample. An excerpt weighted towards active compounds, which were near 4.3% of everything screened.

Screening CC(C)[C@@H](C)/C=C/[C@@H](C)[C@H]1CC[C@@H]2[C@]1(C)CCC1[C@]23C=C[C@]2(C[C@@H](O)CC[C@]12C)N(c1ncc(C(F)(F)F)cc1Cl)O3 (some centres not stated) returned TAAR1 ag inactive and TAAR1 antag inactive.
`C=CCOC(=O)C(C#N)c1nc2ccccc2nc1N1CCN(c2ccccc2OC)CC1` (configuration not stated) gave TAAR1 ag inactive, MC4R antagonist inactive, HTR2A ag inactive, B2AR ag inactive, TAAR1 antag 49 and MC4R barr agon inactive.
`N#CCS(=O)(=O)c1cccc[n+]1[O-]` gave TAAR1 ag inactive and TAAR1 antag inactive.
`Cc1nn(CC(=O)OCC(=O)NCCc2ccc(S(N)(=O)=O)cc2)c(C)c1[N+](=O)[O-]` gave TAAR1 ag inactive, MC4R antagonist inactive, HTR2A ag inactive, B2AR ag inactive, TAAR1 antag inactive and MC4R barr agon inactive.
C[C@H]1C[C@@H]2[C@H]([C@@H](O)C[C@@]3(C)[C@H]2CC[C@]3(O)C(=O)CO)[C@@]2(C)C=CC(=O)C=C12 was read as TAAR1 ag inactive, MC4R antagonist inactive, HTR2A ag 18, B2AR ag inactive, TAAR1 antag inactive and MC4R barr agon inactive.
For COc1ccccc1NC(=O)c1cc(-c2ccc(OC)c(OC)c2)nc2ccccc12 the results were TAAR1 ag inactive, MC4R antagonist inactive, HTR2A ag inactive, B2AR ag inactive, TAAR1 antag 55 and MC4R barr agon inactive.
Screening Cc1ccc(NS(=O)(=O)c2ccc(NC(=O)c3cccc(NC(=O)C(C)C)c3)cc2)cc1 returned TAAR1 ag inactive, MC4R antagonist inactive, HTR2A ag inactive, B2AR ag inactive, TAAR1 antag 53 and MC4R barr agon inactive.
For CC(C)(C)S(=O)(=O)N1C[C@@H]2C(=C(CCO)C[C@@H]3C(=O)N(c4ccccc4)C(=O)[C@@H]32)[C@H]1CCO the results were TAAR1 ag inactive and TAAR1 antag inactive.
Cc1ccc2c(c1)c1ccc3c(c1n2C)C(=O)C=CC3=O was read as TAAR1 ag inactive, MC4R antagonist inactive, HTR2A ag inactive, B2AR ag 93, TAAR1 antag inactive and MC4R barr agon inactive.
For CCCN(C(=O)c1cccc(S(=O)(=O)N2CCN(C)CC2)c1)c1c(N)n(Cc2ccccc2)c(=O)[nH]c1=O the results were TAAR1 ag inactive, MC4R antagonist inactive, HTR2A ag inactive, B2AR ag inactive, TAAR1 antag inactive and MC4R barr agon inactive.
Screening Cc1ccc(S(=O)(=O)NN(Cc2ccccc2)Cc2ccccc2)cc1 returned TAAR1 ag inactive, MC4R antagonist inactive, HTR2A ag inactive, TAAR1 antag inactive and MC4R barr agon 8.8.
`O=C(NS(=O)(=O)c1ccccc1)c1ccccc1` gave TAAR1 ag inactive, MC4R antagonist inactive, HTR2A ag inactive, B2AR ag inactive, TAAR1 antag inactive and MC4R barr agon inactive.
Cc1cc2c(c(=O)n1Cc1ccccn1)C(C(C)C)C(C#N)=C(N)O2 (configuration not stated) was read as TAAR1 ag inactive, MC4R antagonist inactive, HTR2A ag inactive, B2AR ag inactive, TAAR1 antag inactive and MC4R barr agon inactive.
`CCOC(=O)C1=CCN(S(=O)(=O)c2ccc(Br)cc2)C1c1ccc(Br)cc1` (configuration not stated) gave TAAR1 ag inactive and TAAR1 antag inactive.
For COc1ccnc(Oc2ccccc2)c1C(=O)N/C=N/OCc1ccc(F)cc1Cl the results were TAAR1 ag inactive, MC4R antagonist inactive, HTR2A ag inactive, B2AR ag inactive, TAAR1 antag 61 and MC4R barr agon inactive.
CC1=Nc2ccc(C)cc2/C1=C/c1c(N)n2oc(C)cc2nc1=O was read as TAAR1 ag inactive, MC4R antagonist inactive, HTR2A ag inactive, B2AR ag inactive, TAAR1 antag inactive and MC4R barr agon 9.2!.
COc1ccccc1CNC(=O)COc1cc2c(c3oc(=O)cc(C)c13)CCC(C)(C)O2 was read as TAAR1 ag inactive, MC4R antagonist inactive, HTR2A ag inactive, B2AR ag inactive, TAAR1 antag 53 and MC4R barr agon inactive.
Screening COc1c2occc2cc2ccc(=O)oc12 returned TAAR1 ag inactive, MC4R antagonist inactive, HTR2A ag inactive, B2AR ag inactive, TAAR1 antag inactive and MC4R barr agon inactive.
Screening COc1cccc(NC(=O)CCS(=O)(=O)c2cccs2)c1 returned TAAR1 ag inactive, MC4R antagonist inactive, HTR2A ag inactive, B2AR ag inactive, TAAR1 antag inactive and MC4R barr agon inactive.
For O=C(C1CCCN(S(=O)(=O)c2cccc3nsnc23)C1)N1CC=C(c2ccccc2)CC1 (configuration not stated) the results were TAAR1 ag inactive, MC4R antagonist inactive, HTR2A ag inactive, B2AR ag inactive, TAAR1 antag 50 and MC4R barr agon inactive.
CCN(CC)C(=O)CSc1nc(N)c(C#N)c(-c2cccs2)c1C#N was read as TAAR1 ag inactive, MC4R antagonist inactive, HTR2A ag inactive, B2AR ag inactive, TAAR1 antag inactive and MC4R barr agon inactive.
Screening Cc1cc(C(=O)N2CCC2(C)C(=O)NCc2cccc3ccccc23)nn1C (configuration not stated) returned TAAR1 ag inactive, MC4R antagonist inactive, HTR2A ag inactive, TAAR1 antag inactive and MC4R barr agon inactive.
Screening COc1ccc(-[n+]2c(C)cc(/C=C3\Sc4ccccc4N3C)cc2C)cc1 returned TAAR1 ag inactive, MC4R antagonist inactive, HTR2A ag inactive, TAAR1 antag 62.3 and MC4R barr agon inactive.
O=S(=O)(c1ccc(S(=O)(=O)N(Cc2ccccc2)Cc2ccco2)cc1)N1CCCC1 was read as TAAR1 ag inactive, MC4R antagonist inactive, HTR2A ag inactive, B2AR ag inactive, TAAR1 antag inactive and MC4R barr agon 8.5.
Screening COc1cc(CNC(=O)c2cc(-c3cc(Cl)ccc3C)n[nH]2)cc(OC)c1 returned TAAR1 ag inactive, MC4R antagonist inactive, HTR2A ag inactive, TAAR1 antag inactive and MC4R barr agon inactive.
`CC(=O)c1cccc(NC(=O)c2ccc(NC(=O)CCS(=O)(=O)c3cccs3)cc2)c1` gave TAAR1 ag inactive, MC4R antagonist inactive, HTR2A ag inactive, B2AR ag inactive, TAAR1 antag 52 and MC4R barr agon inactive.
For O=C(C[n+]1ccc(/C=C/c2ccccc2)cc1)c1ccc2c(c1)OCCO2 the results were TAAR1 ag 44, MC4R antagonist inactive, HTR2A ag inactive, B2AR ag inactive, TAAR1 antag inactive and MC4R barr agon inactive.
Screening O=c1c2ccc(F)cc2sn1-c1ccccc1 returned TAAR1 ag 49.3, MC4R antagonist inactive, HTR2A ag inactive, TAAR1 antag inactive and MC4R barr agon inactive.
